Data reported in ChEMBL document CHEMBL1146457, “Tetrahydrofuran lignans from Nectandra megapotamica with trypanocidal activity” (J Nat Prod, 2004).

Key:
Trypanosoma cruzi [1] = assay: Trypanocidal activity against Trypanosoma cruzi Y trypomastigotes infected in mouse macrophage at 2 uM; format: functional
Procedure, shortened: (§1)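 Trypomastigotes were harvested from mouse macrophage cultures, about 2 × 10^6 parasites/mL, in RPMI 1640 in 96-well plates. Compounds were dissolved in DMSO and diluted in blood to final 2.0, 8.0 and 32.0 µM, with 1% DMSO. Plates were incubated at 4 °C, and percent lysis was read by MTT colorimetry, in triplicate. Negative control: infected blood plus DMSO.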

Trypanosoma cruzi [2] = assay: Trypanocidal activity against Trypanosoma cruzi Y trypomastigotes infected in mouse macrophage at 32 uM; format: functional; procedure, shortened: as §1
Trypanosoma cruzi [3] = assay: Trypanocidal activity against Trypanosoma cruzi Y trypomastigotes infected in mouse macrophage at 8 uM; format: functional; procedure, shortened: as §1
Trypanosoma cruzi [4] = assay: Antitrypanosomal activity against Trypanosoma cruzi Y trypomastigotes infected in mouse macrophage; format: functional, organism-based; procedure, shortened: as §1
Trypanosoma cruzi [5] = assay: Trypanocidal activity against Trypanosoma cruzi Y trypomastigotes infected in mouse macrophage at 250 ug/ml; format: functional, organism-based
Procedure, shortened: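 Positive-control wells had gentian violet at 250 µg/mL against trypomastigotes from mouse macrophage cultures, about 2 × 10^6 parasites/mL, in RPMI 1640 in blood. Incubation was at 4 °C, and percent lysis was measured by MTT colorimetric method, in triplicate.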

## COc1cc([C@H]2O[C@@H](c3ccc(OC)c(OC)c3)[C@@H](C)[C@@H]2C)ccc1O [ARISTOLIGNIN]
Trypanosoma cruzi [1]
  Activity: 34.2%
Trypanosoma cruzi [2]
  Activity: 47.6%
Trypanosoma cruzi [3]
  Activity: 46.8%
Trypanosoma cruzi [4]
  IC50: 34.8 µM

## COc1ccc([C@@H]2O[C@H](c3ccc4c(c3)OCO4)[C@@H](C)[C@@H]2C)cc1OC [CALOPIPTIN]
Trypanosoma cruzi [1]
  Activity: 21.4%
Trypanosoma cruzi [2]
  Activity: 60.3%
Trypanosoma cruzi [3]
  Activity: 49.2%
Trypanosoma cruzi [4]
  IC50: 12.6 µM

## COc1ccc([C@H]2O[C@@H](c3ccc(OC)c(OC)c3)[C@H](C)[C@@H]2C)cc1OC [GALGRAVIN]
Trypanosoma cruzi [1]
  Activity: 44%
Trypanosoma cruzi [2]
  Activity: 59.9%
Trypanosoma cruzi [3]
  Activity: 56.3%
Trypanosoma cruzi [4]
  IC50: 4.4 µM

## COc1ccc([C@H]2O[C@H](c3ccc(OC)c(OC)c3)[C@@H](C)[C@H]2C)cc1OC [GANSCHISANDRINE]
Trypanosoma cruzi [1]
  Activity: 36.5%
Trypanosoma cruzi [2]
  Activity: 55.6%
Trypanosoma cruzi [3]
  Activity: 49.2%
Trypanosoma cruzi [4]
  IC50: 12.2 µM

## CN(C)c1ccc(C(=C2C=CC(=[N+](C)C)C=C2)c2ccc(N(C)C)cc2)cc1 [GENTIAN VIOLET]
Trypanosoma cruzi [5]
  IC50: 76 µM

## COc1ccc([C@@H]2O[C@H](c3ccc4c(c3)OCO4)[C@@H](C)[C@H]2C)cc1OC [MACHILIN G]
Trypanosoma cruzi [1]
  Activity: 54.8%
Trypanosoma cruzi [2]
  Activity: 94%
Trypanosoma cruzi [3]
  Activity: 53.6%
Trypanosoma cruzi [4]
  IC50: 2.2 µM

## COc1cc([C@H]2O[C@@H](c3ccc(OC)c(OC)c3)[C@H](C)[C@@H]2C)ccc1O [NECTANDRIN A]
Trypanosoma cruzi [1]
  Activity: 10.2%
Trypanosoma cruzi [2]
  Activity: 18%
Trypanosoma cruzi [3]
  Activity: 13.5%
Trypanosoma cruzi [4]
  IC50: 17400 µM

## COc1cc([C@H]2O[C@@H](c3ccc(O)c(OC)c3)[C@H](C)[C@@H]2C)ccc1O [NECTANDRIN B]
Trypanosoma cruzi [1]
  Activity: 23%
Trypanosoma cruzi [2]
  Activity: 48%
Trypanosoma cruzi [3]
  Activity: 25%
Trypanosoma cruzi [4]
  IC50: 47.3 µM
